The source of these data is ChEMBL document CHEMBL1124802 (J Med Chem, 1990).

Experiment [1] in a line: Percentage maximum stimulation adenylate cyclase was measured versus DA. The gist of the method: (§1)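 Rat striatum homogenised in HEPES/EGTA buffer. […] Stopped with SDS, then ZnSO4/Ba(OH)2 precipitation. [32P]cAMP isolated by HPLC with UV-tracked internal standard and counted; percent stimulation calculated from peak areas and radioactivity.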
Experiment [2] concerns the target D(2) dopamine receptor (Rattus norvegicus, UniProt P61169). Nature of the experiment: Displacement of [3H]- -spiperone from Dopamine receptor D2 in rat striatum. The procedure, abridged:
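Same rat striatal membrane preparation and buffer (50 mM HEPES, 4 mM MgCl2, pH 7.4). Competition with [3H]spiperone in 1.0 mL at 37 °C for 15 min. Nonspecific binding defined with 1 µM chlorpromazine. Bound ligand collected by glass-fibre filtration and counted by scintillation; protein measured by Lowry.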

Experiment [3] concerns the target D(1A) dopamine receptor (Rattus norvegicus, UniProt P18901). Description: Displacement of [3H]- #NAME? from binding Dopamine receptor D1 in rat striatum. The procedure, abridged: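 Rat striatal membranes, homogenised and washed twice by centrifugation in ice-cold 50 mM HEPES with 4 mM MgCl2, pH 7.4, at about 2 mg wet weight/mL. Competition with the tritiated selective D1 antagonist in 1.0 mL of the same buffer, 37 °C for 15 min. Nonspecific binding defined with 1 µM of the unlabelled antagonist. Filtration and scintillation counting; protein measured by Lowry.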

A short description of experiment [4]: Stimulation of Adenylate cyclase from rat striatal membranes. It is filed as cell membranes, Membrane. The procedure, abridged: as §1

Sequence of D(2) dopamine receptor (P61169 whole entry): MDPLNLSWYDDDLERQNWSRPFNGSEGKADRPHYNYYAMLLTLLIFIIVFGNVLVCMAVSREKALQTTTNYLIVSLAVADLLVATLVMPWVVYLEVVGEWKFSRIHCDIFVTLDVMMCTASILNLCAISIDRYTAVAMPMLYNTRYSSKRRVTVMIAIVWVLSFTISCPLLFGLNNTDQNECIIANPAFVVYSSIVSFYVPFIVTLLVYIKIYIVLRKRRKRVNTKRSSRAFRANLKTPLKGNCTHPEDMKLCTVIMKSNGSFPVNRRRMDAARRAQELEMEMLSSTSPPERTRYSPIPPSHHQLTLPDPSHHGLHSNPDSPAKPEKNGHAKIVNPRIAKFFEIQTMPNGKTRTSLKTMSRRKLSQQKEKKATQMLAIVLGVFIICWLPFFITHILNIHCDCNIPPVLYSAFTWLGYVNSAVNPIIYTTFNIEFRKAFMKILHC
Sequence of D(1A) dopamine receptor (P18901 whole entry): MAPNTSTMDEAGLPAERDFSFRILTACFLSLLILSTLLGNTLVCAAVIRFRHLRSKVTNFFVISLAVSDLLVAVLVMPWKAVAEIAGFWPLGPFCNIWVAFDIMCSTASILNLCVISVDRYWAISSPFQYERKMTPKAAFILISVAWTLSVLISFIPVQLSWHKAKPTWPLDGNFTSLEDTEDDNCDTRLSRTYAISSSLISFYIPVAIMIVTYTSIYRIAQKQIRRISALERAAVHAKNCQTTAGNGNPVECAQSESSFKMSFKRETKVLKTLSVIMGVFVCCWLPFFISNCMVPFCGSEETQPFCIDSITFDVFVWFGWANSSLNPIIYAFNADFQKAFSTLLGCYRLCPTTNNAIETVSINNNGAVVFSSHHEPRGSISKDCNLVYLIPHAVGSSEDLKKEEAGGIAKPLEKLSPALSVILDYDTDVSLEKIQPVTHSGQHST

With `Oc1cc2c(cc1O)CC(NCc1ccccc1)CC2` (configuration not stated), in experiment [1], the Max stimulation was determined as 25. Besides, the results for the IC50 in experiment [2] and in experiment [3] were 290 nM and over 5000 nM, respectively.
Compound `CCCN1Cc2ccccc2[C@@H]2c3cc(O)c(O)cc3CC[C@H]21` registered an EC50 in experiment [4] of over 10 nM. Moreover, the Max stimulation in experiment [1] is 32. The values for the IC50 in experiment [2] and in experiment [3] were 53 nM and 651 nM, respectively.
In experiment [1], `Oc1cc2c(cc1O)[C@@H]1c3ccccc3CN[C@@H]1CC2` came in with a Max stimulation of 17.
In experiment [4], `Oc1cc2c(cc1O)[C@@H](c1ccccc1)CNCC2` [(R)-SKF-38393] gave a concentration giving a half-maximal response (EC50) of 100 nM. In experiment [1], this compound registered a Max stimulation of 50.
In experiment [4], `Oc1cc2c(cc1O)[C@H]1CCCN[C@@H]1CC2` showed an EC50 of over 10 nM. Besides, the Max stimulation in experiment [1] turned out to be 33. The IC50 is 68 nM in experiment [2] and over 5000 nM in experiment [3].
In experiment [4], `NCCc1ccc(O)c(O)c1` [DOPAMINE] yielded an EC50 of 5000 nM. This compound also displayed a Max stimulation in experiment [1] of 100.
The compound `Oc1ccc([C@@H]2CNCc3sccc32)cc1O` came in with an EC50 in experiment [4] of 700 nM. In experiment [1], this compound had a Max stimulation of 120. Moreover, the IC50 in experiment [2] turned out to be 285 nM; in experiment [3], 120 nM.
As to `CN1Cc2ccccc2[C@@H]2c3cc(O)c(O)cc3CC[C@H]21`, in experiment [4], the EC50 was found to be 1000 nM. In experiment [1], this compound returned a Max stimulation of 63. For the same compound, the values for the IC50 in experiment [2] and in experiment [3] were 136 nM and 91 nM, respectively.
Regarding `CN1CCc2cc(Cl)c(O)cc2[C@@H](c2ccccc2)C1`, the Max stimulation in experiment [1] amounted to 0.
Consider `Oc1cc2c(cc1O)[C@H]1c3ccccc3CN[C@@H]1CC2` [DIHYDREXIDINE], for which the EC50 in experiment [4] was determined as 70 nM. In experiment [1], this compound registered a Max stimulation of 120.
